# From ChEMBL document CHEMBL3621047, “Quaternary Indolizidine and Indolizidone Iminosugars as Potential Immunostimulating and Glycosidase Inhibitory Agents: Synthesis, Conformational Analysis, Biological Activity, and Molecular Docking Study” (J Med Chem, 2015)
# pIC50, pKi: −log10 of the molar value. Activity calls are given as the source filed them. The rule behind the calls is not given here.
# What was measured:
# [1] = Inhibition of bovine liver beta-glucosidase using 10 mM p-nitrophenyl-[…]-D-glucopyranoside as substrate; design: species or system Bos taurus
# [2] = Inhibition of aspergillus niger alpha-galactosidase using 10 mM p-nitrophenyl-alpha-D-galactopyranoside as substrate
# In short: (§1)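 Enzyme (0.1 U/cm3; A. niger α-galactosidase or bovine liver β-galactosidase) was preincubated with inhibitor for 1 h at 37 °C. Substrate was 10 mM p-nitrophenyl α- or β-D-galactopyranoside in 200 mM sodium acetate, reacted 10 min at 37 °C. The reaction was stopped with 200 mM borate pH 9.8 and released p-nitrophenol read at 420 nm. Ki came from Lineweaver–Burk plots; values are the average of five assays.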
# Beta-galactosidase = biological target: T1, Beta-galactosidase (Bos taurus, UniProt Q58D55); assay: Inhibition of bovine liver beta-galactosidase using 10 mM p-nitrophenyl-beta-D-galactopyranoside as substrate; in short: as §1
# T1 sequence (Q58D55 whole entry): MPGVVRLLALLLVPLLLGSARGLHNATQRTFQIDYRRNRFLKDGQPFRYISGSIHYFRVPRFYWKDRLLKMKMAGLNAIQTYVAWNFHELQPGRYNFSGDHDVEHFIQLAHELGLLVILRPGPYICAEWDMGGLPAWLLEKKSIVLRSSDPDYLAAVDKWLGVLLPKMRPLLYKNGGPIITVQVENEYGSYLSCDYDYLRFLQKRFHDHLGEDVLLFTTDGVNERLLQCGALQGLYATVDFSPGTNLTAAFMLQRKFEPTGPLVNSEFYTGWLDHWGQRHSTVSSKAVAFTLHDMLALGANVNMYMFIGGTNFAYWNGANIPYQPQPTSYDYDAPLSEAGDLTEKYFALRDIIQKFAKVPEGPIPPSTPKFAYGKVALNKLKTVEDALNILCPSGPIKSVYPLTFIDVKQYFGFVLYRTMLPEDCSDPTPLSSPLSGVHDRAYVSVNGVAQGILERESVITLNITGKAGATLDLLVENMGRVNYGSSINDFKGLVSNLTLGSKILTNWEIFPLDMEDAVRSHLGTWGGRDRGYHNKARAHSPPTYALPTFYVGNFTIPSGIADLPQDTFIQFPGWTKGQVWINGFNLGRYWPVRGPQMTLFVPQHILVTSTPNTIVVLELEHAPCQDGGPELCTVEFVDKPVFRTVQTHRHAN
# Oryza sativa = assay: Inhibition of rice alpha-glucosidase at 1 mM using 10 mM p-nitrophenyl-alpha-D-glucopyranoside as substrate
# In short: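 Rice α-glucosidase (0.1 U cm−3) was preincubated with compound 1 h at 37 °C. Reaction used 10 mM p-nitrophenyl-α-D-glucopyranoside in 100 mM phosphate pH 6.8, 10 min at 37 °C, stopped with 0.1 M Na2CO3. p-Nitrophenol was read at 420 nm. NI means no 50% inhibition at 1 mM. Ki came from Lineweaver–Burk plots. Average of five assays.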
# [3] = biological target: T2, Alpha-mannosidase (Canavalia ensiformis) (UniProt C0HJB3); assay: Inhibition of jack bean alpha-mannosidase at 1 mM using 10 mM p-nitrophenyl-alpha-D-mannopyranoside as substrate
# T2 sequence (whole entry): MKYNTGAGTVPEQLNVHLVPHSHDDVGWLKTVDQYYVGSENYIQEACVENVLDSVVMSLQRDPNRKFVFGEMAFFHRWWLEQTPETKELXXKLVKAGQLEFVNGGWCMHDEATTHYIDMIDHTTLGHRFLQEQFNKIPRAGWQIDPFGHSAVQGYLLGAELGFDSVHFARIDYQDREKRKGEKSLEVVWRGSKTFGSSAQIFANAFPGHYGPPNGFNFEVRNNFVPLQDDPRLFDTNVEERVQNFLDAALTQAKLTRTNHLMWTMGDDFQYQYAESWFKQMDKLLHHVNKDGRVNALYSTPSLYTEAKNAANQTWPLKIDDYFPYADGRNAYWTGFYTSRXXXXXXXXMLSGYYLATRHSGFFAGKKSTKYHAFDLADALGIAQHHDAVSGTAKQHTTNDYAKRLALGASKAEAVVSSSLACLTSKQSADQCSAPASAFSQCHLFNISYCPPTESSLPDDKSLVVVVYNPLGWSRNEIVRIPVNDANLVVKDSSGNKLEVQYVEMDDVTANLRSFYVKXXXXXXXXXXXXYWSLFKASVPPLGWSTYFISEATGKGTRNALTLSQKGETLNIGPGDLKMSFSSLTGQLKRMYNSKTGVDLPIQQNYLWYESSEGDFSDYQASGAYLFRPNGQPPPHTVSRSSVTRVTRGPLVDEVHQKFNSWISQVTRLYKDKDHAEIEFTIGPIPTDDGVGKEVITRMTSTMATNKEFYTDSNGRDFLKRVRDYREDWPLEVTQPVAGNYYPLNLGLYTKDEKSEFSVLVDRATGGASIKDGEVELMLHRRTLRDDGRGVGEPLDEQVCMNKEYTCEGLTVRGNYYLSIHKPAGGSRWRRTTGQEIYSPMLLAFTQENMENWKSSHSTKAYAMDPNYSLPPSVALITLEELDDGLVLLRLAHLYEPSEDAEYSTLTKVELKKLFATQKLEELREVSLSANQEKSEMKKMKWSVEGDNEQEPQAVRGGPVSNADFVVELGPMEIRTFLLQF
# In short: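 Jack bean α-mannosidase (0.1 U/cm3) was preincubated with inhibitor for 1 h at 37 °C. Substrate was 10 mM p-nitrophenyl α-D-mannopyranoside in 100 mM citrate pH 4.5, reacted 10 min at 37 °C. The reaction was stopped with 200 mM borate pH 9.8 and absorbance read at 420 nm. Ki came from Lineweaver–Burk plots; average of five assays. NI means under 50% inhibition at 1 mM.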
# Splenocyte [4] = assay: Immunostimulating activity in Swiss albino mouse Splenocytes assessed as increase in ConA-induced cell proliferation upto 5 uM after 72 hrs by MTT assay; assay type: functional, cell-based
# In short: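 Splenocytes (2 × 10^6/well) from Swiss albino mice were treated with Con A (methods give final 10 μg/mL; results give 10 μM), alone or with compound at final 0.5, 1, 2.5 and 5 μM. Incubation was 72 h at 37 °C, 5% CO2, in RPMI with 10% FCS. Readout by MTT, expressed as % of Con A-treated cells (100%); mean ± SEM, n = 5.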
# [5] = Cytotoxicity against Swiss albino mouse Splenocytes assessed as cell proliferation at 0.5 to 5 uM after 72 hrs by MTT assay; assay type: cell-based; conditions: splenocyte
# In short: (§2)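 Swiss albino mouse splenocytes (2 × 10^6 cells/well) were treated with Con A alone or with test samples at final 0.5, 1, 2.5 and 5 μM. Con A is given as final 10 μg/mL in methods and 10 μM in text. Cells were held 72 h at 37 °C, 5% CO2, in RPMI with 10% FCS, then read by MTT. Values are % of Con A-treated cells (100%), mean ± SEM, n = 5.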
# Splenocyte [6] = assay: Immunostimulating activity in Swiss albino mouse Splenocytes assessed as decrease in ConA-induced IL-4 secretion at 5 uM by ELISA; assay type: functional
# Splenocyte [7] = assay: Immunostimulating activity in Swiss albino mouse Splenocytes assessed as increase in IL-6 secretion at 5 uM by ELISA in presence of 10 uM ConA relative to control; assay type: functional
# In short: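 Supernatants came from splenocytes (2 × 10^6/well) treated with Con A 10 μM plus compound at 5 μM. IL-6 was measured by ELISA: samples 2 h at 37 °C, biotinylated antibody 1 h, then streptavidin–HRP and substrate developed in the dark. Read at 550 nm with 450 nm correction and quantified from an IL-6 standard curve; mean ± SEM, n = 5.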
# Splenocyte [8] = assay: Immunostimulating activity in Swiss albino mouse Splenocytes assessed as increase in ConA-induced IFN-gamma secretion at 5 uM by ELISA; assay type: functional, cell-based
# In short: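 Splenocyte supernatants (2 × 10^6 cells/well) were collected after 24 h stimulation with Con A 10 μM alone or with compound at 5 μM. Unstimulated cells served as control. IFN-γ was quantified by sandwich ELISA; mean ± SEM, n = 5.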
# Splenocyte [9] = assay: Immunostimulating activity in Swiss albino mouse Splenocytes assessed as ConA-induced cell proliferation > 5 uM after 72 hrs by MTT assay; assay type: functional, cell-based
# Alpha-mannosidase = biological target: T3, Alpha-mannosidase (Canavalia ensiformis, UniProt C0HJB3); assay: Inhibition of jack bean alpha-mannosidase using 10 mM p-nitrophenyl-alpha-D-mannopyranoside as substrate
# T3 sequence (C0HJB3 whole entry): T2 sequence (whole entry)
# In short: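 Jack bean α-mannosidase (0.1 U cm−3) was preincubated with compound 1 h at 37 °C. Reaction used 10 mM p-nitrophenyl-α-D-mannopyranoside in 100 mM citrate pH 4.5, 10 min at 37 °C, stopped with 200 mM borate pH 9.8. Read at 420 nm. IC50 and Ki were determined, Ki from Lineweaver–Burk double-reciprocal plots. Mean of five assays.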
# Splenocyte [10] = assay: Immunostimulating activity in Swiss albino mouse Splenocytes assessed as increase in ConA-induced cell proliferation upto 2.5 uM after 72 hrs by MTT assay; assay type: functional, cell-based; in short: as §2
# Splenocyte [11] = assay: Immunostimulating activity in Swiss albino mouse Splenocytes assessed as decrease in ConA-induced IL-4 secretion at 2.5 uM by ELISA; assay type: functional
# In short: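 Supernatants came from Con A-stimulated splenocytes (2 × 10^6 cells/well) with compound at 2.5 or 5 μM. They were spun 2000g for 5 min and stored at −70 °C. IL-4 was measured by ELISA: sample 2 h at 37 °C, then peroxidase conjugate 1 h, substrate developed in the dark. Absorbance was read at 550 nm with 450 nm correction and quantified from an IL-4 standard curve. n = 5.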
# Splenocyte [12] = assay: Immunostimulating activity in Swiss albino mouse Splenocytes assessed as increase in IL-6 secretion at 2.5 uM by ELISA in presence of 10 uM ConA relative to control; assay type: functional
# In short: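 Splenocytes (2 × 10^6 cells/well) were stimulated with 10 μM Con A plus compound (2.5 or 5 μM). Supernatant IL-6 was measured by sandwich ELISA: sample 2 h at 37 °C, biotinylated antibody 1 h, streptavidin–HRP, then substrate in the dark. Absorbance was read at 550 nm with 450 nm correction against an IL-6 standard curve. Mean ± SEM, n = 5.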
# Splenocyte [13] = assay: Immunostimulating activity in Swiss albino mouse Splenocytes assessed as increase in ConA-induced IFN-gamma secretion at 2.5 uM by ELISA; assay type: functional, cell-based
# In short: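 IFN-γ was measured by ELISA in supernatants of splenocytes (2 × 10^6 cells/well). Cells were unstimulated, stimulated with Con A (10 μM), or given Con A plus compound (2.5 or 5 μM) for 24 h. Mean ± SEM, n = 5.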
# [14] = Inhibition of rice alpha-glucosidase using 10 mM p-nitrophenyl-alpha-D-glucopyranoside as substrate; design: species or system Oryza sativa
# In short: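 Rice α-glucosidase (0.1 U cm−3) was preincubated with compound 1 h at 37 °C. Reaction used 10 mM p-nitrophenyl-α-D-glucopyranoside in 100 mM phosphate pH 6.8, 10 min at 37 °C, stopped with 0.1 M Na2CO3. p-Nitrophenol was read at 420 nm. Ki came from Lineweaver–Burk plots. Average of five assays.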
# Aspergillus niger = assay: Inhibition of aspergillus niger alpha-galactosidase at 1 mM using 10 mM p-nitrophenyl-alpha-D-galactopyranoside as substrate
# In short: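 Galactosidase (0.1 U cm−3) was preincubated with compound 1 h at 37 °C. Reaction used 10 mM p-nitrophenyl-α- or β-D-galactopyranoside in 200 mM sodium acetate, 10 min at 37 °C, stopped with 200 mM borate pH 9.8. Read at 420 nm. NI means no 50% inhibition at 1 mM. Five assays averaged.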
Structure (SMILES),pIC50 [1],pKi [1],pIC50 [2],pKi [2],pIC50 (Beta-galactosidase),pKi (Beta-galactosidase),inhibition (Oryza sativa) [%],inhibition [3] [%],Activity (Splenocyte [4]),Activity [5],inhibition at 5 µM (Splenocyte [6]) [%],fold change (FC) (Splenocyte [7]),Activity (Splenocyte [8]),Activity (Splenocyte [9]),pIC50 (Alpha-mannosidase),pKi (Alpha-mannosidase),Activity (Splenocyte [10]),inhibition at 2.5 µM (Splenocyte [11]) [%],fold change (FC) (Splenocyte [12]),Activity (Splenocyte [13]),further results
OC[C@]12CCCN1C[C@H](O)[C@@H](O)[C@@H]2O,3.94,4.02,6.89,7.05,5.44,5.82,< 50,< 50,Active,Non-toxic,31,4.1,Active,inactive,,,,,,,
O=C1CC[C@@]2(CO)[C@@H](O)[C@H](O)[C@@H](O)CN12,4.41,4.72,3.89,4.85,5.25,5.62,< 50,,,Non-toxic,,,,inactive,7.12,7.37,Active,47,9,Active,
OC[C@@]12CCCN1C[C@H](O)[C@@H](O)[C@@H]2O,3.69,3.99,6.62,6.27,5.64,6.00,< 50,< 50,Active,Non-toxic,34,4.4,Active,inactive,,,,,,,
O=C1CC[C@@]2(CO)[C@@H](O)[C@H](O)[C@H](O)CN12,4.34,4.62,3.20,4.17,5.14,5.51,< 50,,,Non-toxic,,,,inactive,5.89,6.05,Active,34,8.2,Active,
OC[C@@]12CCCN1C[C@@H](O)[C@@H](O)[C@@H]2O,3.81,4.07,6.20,6.36,5.92,6.30,< 50,< 50,Active,Non-toxic,31,3.7,Active,inactive,,,,,,,
OCCN1C[C@H](O)[C@@H](O)[C@H](O)[C@H]1CO [MIGLITOL],3.47,4.49,,,3.70,4.00,,< 50,,,,,,,,,,,,,pIC50 [14]: 7.00; pKi [14]: 7.22; inhibition (Aspergillus niger): < 50%
